Laboratory results reported in ChEMBL document CHEMBL1123761, “Inhibition of the mammalian beta-lactamase renal dipeptidase (dehydropeptidase-I) by (Z)-2-(acylamino)-3-substituted-propenoic acids” (J Med Chem, 1987).
Non-standard residues stand in square brackets, D forms with d. Residues, ends and D or L forms follow the SMILES beside them. *: point of attachment. Isovaleryl = CC(C)CC(=O)*; Dhb = C/C=C(\N)C(=O)O; Butyryl = CCCC(=O)*

molecular target: T1, Dipeptidase 1 (Sus scrofa) (UniProt P22412); assay: Inhibitory activity against beta-lactamase renal dipeptidase at a concentration of 100 uM
T1 sequence (whole entry): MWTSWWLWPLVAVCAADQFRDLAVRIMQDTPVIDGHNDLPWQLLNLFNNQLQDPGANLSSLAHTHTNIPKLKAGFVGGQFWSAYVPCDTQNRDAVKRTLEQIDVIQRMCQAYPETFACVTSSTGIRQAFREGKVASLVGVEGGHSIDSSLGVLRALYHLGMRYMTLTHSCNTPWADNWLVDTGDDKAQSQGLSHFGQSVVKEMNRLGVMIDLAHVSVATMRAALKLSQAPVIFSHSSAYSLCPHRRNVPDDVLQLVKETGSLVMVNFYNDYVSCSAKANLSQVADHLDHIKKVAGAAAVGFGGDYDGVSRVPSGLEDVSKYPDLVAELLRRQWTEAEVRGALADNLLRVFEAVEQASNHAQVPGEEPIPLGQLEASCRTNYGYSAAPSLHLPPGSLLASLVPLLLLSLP
Summary of the method: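 Inhibitor was incubated with solubilized renal dipeptidase (50–75% ammonium sulfate fraction, 5 µg) in 50 mM MOPS pH 7.1 for 5 min at 37 °C. Glycyldehydrophenylalanine was then added to 50 µM. Rate was followed as the absorbance decrease at 275 nm over 10 min and compared with the uninhibited rate.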

Structure (SMILES)	inhibition [%]
C/C=C(\NC(=O)COc1ccccc1)C(=O)O	3
C/C=C(\NC(=O)CNC(=O)CC(C)C)C(=O)O (Isovaleryl-Gly-[Dhb]-OH)	5
C/C=C(\NC(=O)C1C(C)(C)C1(C)C)C(=O)O	10
O=C(CO)N/C(=C\c1ccccc1)C(=O)O	4
C=C(NC(=O)c1ccccc1)C(=O)O	9
C/C=C(\NC(=O)CCCCCCCCC)C(=O)O	58
C/C=C(\NC(=O)Cc1ccccc1)C(=O)O	21
CO/C=C(\NC(=O)c1ccccc1)C(=O)O	23
C/C=C(\NC(=O)CCCCC(C)C)C(=O)O	57
C/C=C(\NC(=O)CNC(=O)CCC)C(=O)O (Butyryl-Gly-[Dhb]-OH)	5
C/C=C(\NC(=O)CCl)C(=O)O	52
O=C(O)/C(=C/Cl)NC(=O)c1ccccc1	36
CC(C)=C(NC(=O)c1ccccc1)C(=O)O	4
C/C=C(\NC(=O)/C=C/c1ccccc1)C(=O)O	0
C/C=C(\NC(=O)CCCC(=O)N(C)C)C(=O)O	46
C/C=C(\NC(=O)CCCCCCCCCCCCCCCCC)C(=O)O	12
C/C=C(\NC(=O)CCCCCCCCCCCCC)C(=O)O	45
C/C=C(\NC(=O)CCc1ccccc1)C(=O)O	30
C/C=C(\NC(=O)C(CC)CCCC)C(=O)O (centres undefined)	33
C/C=C(\NC(=O)c1ccc2ccccc2c1)C(=O)O	3

Now from value to molecule:

inhibition [%]	Structure (SMILES)
2.5	C/C=C(\NC(=O)c1ccc(C)cc1)C(=O)O
51	C/C=C(\NC(=O)CCC1CCCO1)C(=O)O (centres undefined)
6	C[C@H](N)C(=O)N/C(=C\Cl)C(=O)O
57	CC(C)=C(NC(=O)C1CC1(C)C)C(=O)O (centres undefined)
12	C/C=C(\NC(C)=O)C(=O)O
49	C/C=C(\NC(=O)CCCCCC)C(=O)O
11	C/C=C(\NC(=O)C1(C)CCCCC1)C(=O)O
0	C/C=C(\NC(=O)c1c(Cl)cccc1Cl)C(=O)O
13	C/C=C(\NC(=O)C(CCC)CCC)C(=O)O
57	C=CCCC(=O)N/C(=C\C)C(=O)O
54	C/C=C(\NC(=O)CC1CC2CCC1C2)C(=O)O (centres undefined)
44	C/C=C(\NC(=O)C1C(C(C)(C)C)C1(C)C)C(=O)O (centres undefined)
31	C/C=C(\NC(=O)C(C)C)C(=O)O
0	C/C=C(\NC(=O)C(C)(C)C)C(=O)O
56	C/C=C(\NC(=O)CCC1CCCC1)C(=O)O
6	C/C=C(\NC(=O)CN)C(=O)O (H-Gly-[Dhb]-OH)
57	C/C=C(\NC(=O)c1ccco1)C(=O)O
16	C/C=C(\NC(=O)C1(C)CC1)C(=O)O
15	C/C=C(\NC(=O)C1C(C=C(C)C)C1(C)C)C(=O)O (centres undefined)
0	C/C=C(\NC(=O)/C=C/C=C/C)C(=O)O
33	C/C=C(\NC(=O)CC12CC3CC(CC(C3)C1)C2)C(=O)O
54	C/C=C(\NC(=O)CCCCC)C(=O)O
0	C/C=C(\NC(=O)c1ccc(OC)cc1)C(=O)O
7	C/C=C(\NC(=O)c1ccc(Cl)cc1)C(=O)O
50	C/C=C(\NC(=O)CC1=CCCCC1)C(=O)O
3	C/C=C(\NC(=O)C12CC3CC(CC(C3)C1)C2)C(=O)O
43	C/C=C(\NC(=O)CC)C(=O)O
54	C/C=C(\NC(=O)CCC1CCCCC1)C(=O)O

molecular target: T2, Dipeptidase 1 (Sus scrofa, UniProt P22412); assay: Inhibitory activity against beta-lactamase renal dipeptidase
T2 sequence (P22412 whole entry): T1 sequence (whole entry)

Ki [nM]	Structure (SMILES)
400	CC1(C)CC1C(=O)N/C(=C\C1CCCCC1)C(=O)O (centres undefined)
